In the library only some 3.5% were active in any assay of this set; here they are far more common.
MrgX1 antagonist: antagonists of human MrgX1 receptor; MRGX1-HEK293 calcium flux, Fluo-4, BAM8-22 antagonism; stronger effect = lower value; B-score at 10 µM; Q96LB2; hit rate 1.3% among 310,000; AID 588676;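 active = calcium-response B-score plate-corrected more than 3 library SD below zero, starting fluorescence within 5 deviations, no agonist response on first addition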;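 also: peak minus trough fluorescence over baseline after final BAM8-22 challenge near maximal dose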
Target sequence (Q96LB2 whole entry, looked up): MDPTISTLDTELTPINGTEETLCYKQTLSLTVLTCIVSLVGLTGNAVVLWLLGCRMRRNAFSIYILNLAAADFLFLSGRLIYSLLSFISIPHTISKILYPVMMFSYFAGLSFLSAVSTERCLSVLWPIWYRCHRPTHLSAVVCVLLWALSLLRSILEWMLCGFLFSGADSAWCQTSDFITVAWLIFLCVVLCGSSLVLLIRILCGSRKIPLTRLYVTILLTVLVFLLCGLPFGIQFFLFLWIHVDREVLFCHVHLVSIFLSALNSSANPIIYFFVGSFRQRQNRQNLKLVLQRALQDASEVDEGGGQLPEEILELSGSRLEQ
MrgX1 ag: activates human MrgX1 receptor signaling; Q96LB2; MrgX1-HEK293 cells, Fluo-4 calcium fluorescence, agonist mode; stronger effect = higher value; hit rate 0.44% among 310,000; AID 588627; B-score at 10 µM;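 active = calcium response B-score plate-corrected fluorescence ratio at least 3 library SD, with starting fluorescence B-score inside 5 SD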
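Test system: HEK293 cells stably expressing human MrgX1 receptor; amount: 15,000 cells per well; doses: compound delivered in addition one of three; times: overnight plating before 1 h dye loading; detection: Fluo-4 NW calcium-flux fluorescence, kinetic read; read-out basis: B-scored fluorescence response ratio; controls: positive and negative controls per plate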
RGS4 block: human RGS4 inhibition | B-score at 10 µM | P49798 | AID 463165 | hit rate 0.45% among 310,000 | HEK293 M3R/RGS4 inducible, Fluo-4 calcium flux; stronger effect = higher value; triggered by carbachol at its EC20;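 active = B-score, a plate-corrected calcium signal, over three deviations above library mean, with baseline fluorescence within five deviations of library mean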;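 also: RGS4 expression induced by doxycycline in cells with stable M3 receptor; B-score is computed from the integrated fluorescence ratio over baseline after carbachol; higher B-score means a larger calcium signal and so more RGS4 inhibition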
Target sequence (P49798 whole entry, looked up): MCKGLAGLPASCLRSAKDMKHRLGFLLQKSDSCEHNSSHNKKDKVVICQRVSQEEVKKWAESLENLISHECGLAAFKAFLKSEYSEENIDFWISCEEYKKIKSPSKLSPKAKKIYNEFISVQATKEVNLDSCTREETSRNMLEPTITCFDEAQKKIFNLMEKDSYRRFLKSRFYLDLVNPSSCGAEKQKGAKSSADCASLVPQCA
RGS4 act: RGS4 potentiation or activation. B-score at 10 µM. hit rate 0.92% among 310,000. HEK293 M3R/inducible RGS4, carbachol calcium flux Fluo4; stronger effect = lower value;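 active = B-score of the integrated calcium signal more than 4 SD below the library mean, with starting fluorescence not abnormally high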;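 also: negative B-score means reduced calcium response which marks RGS4 activation or potentiation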
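System: HEK293 FlpIn-TREx cells, stable M3R, doxycycline-inducible RGS4. Timing: overnight RGS4 induction, 30 min dye load 37 °C, 20 min compound RT. Also added: carbachol, ECmax concentration. Measured by: Fluo4 fluorescence kinetic imaging of calcium. Evaluation: integrated calcium ratio converted to B score.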
MrgX1 PAM: allosterically activates human MrgX1 receptor signaling. B-score at 10 µM. hit rate 0.63% among 310,000. MrgX1-HEK293, Fluo-4 calcium flux, FDSS; stronger effect = higher value. AID 588675;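 active = plate-corrected calcium response at least 3 library SD above typical, normal starting fluorescence, not activating the receptor alone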;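 also: compound read alongside a low EC10 to EC30 dose of BAM8-22 agonist; peak minus trough fluorescence over baseline measured at the second addition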
MrgX1 antag conf: confirmation of human MrgX1 receptor antagonists; shares compounds with MrgX1 antagonist; MrgX1-HEK293, BAM8-22 calcium flux, Fluo-4; stronger effect = lower value; remaining BAM8-22 calcium response % of control (stronger effect = lower value), % at 10 µM; hit rate 19% among 2,300; AID 602420;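 active = remaining agonist calcium response no higher than 100% minus 3 SD of agonist-only control wells, with starting fluorescence near control levels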;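 also: agonist BAM8-22 given at a near maximal EC90 to ECmax level; peak minus minimum fluorescence divided by baseline after agonist addition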
HEK293 Ca flux: activity in parental HEK293 cells lacking MrgX1; shares compounds with MrgX1 antagonist; Fluo-4 calcium fluorescence, FDSS; fluorescence ratio F(max-min)/F0 at 10 µM; hit rate 2% among 4,000; AID 624111;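 active = duplicate-averaged calcium fluorescence ratio at least three times the standard deviation of buffer wells, a nonspecific response in parental cells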
HEK293 Ca counter: MrgX1 allosteric activator counter-screen hit in parental HEK293 cells. shares compounds with MrgX1 antagonist. hit rate 0.4% among 4,000. fluorescence ratio F(max-min)/F0 at 10 µM. parental HEK293 calcium flux, Fluo-4 fluorescence ratio; stronger effect = higher value;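 active = calcium fluorescence ratio, averaged over duplicates, at least 3 SD of the buffer-well ratio, meaning a nonspecific response in receptor-free cells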;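 also: untransfected parental HEK293 lacking MrgX1 used as counterscreen for MrgX1 allosteric activators; fluorescence change taken during the second addition on a kinetic imager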
HEK293 Ca cntr2: MrgX1 activator counter-screen hit in parental HEK293 cells; fluorescence ratio F(max-min)/F0 at 10 µM; Fluo-4 calcium fluorescence (FDSS); stronger effect = higher value; hit rate 8.7% among 4,000; shares compounds with MrgX1 antagonist;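 active = calcium fluorescence ratio at least three times the spread of buffer wells, meaning a non-specific response in parental cells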
Numbers stand for hits; – = inactive; · = no result given.

SMILES	MrgX1 antagonist	MrgX1 ag	RGS4 block	RGS4 act	MrgX1 PAM	MrgX1 antag conf	HEK293 Ca flux	HEK293 Ca counter	HEK293 Ca cntr2
COc1ccc(S(=O)(=O)Nc2ccccc2C(=O)Nc2nc(-c3ccc(F)cc3)cs2)cc1OC	-8.71	–	–	–	–	–	–	–	–
COC(=O)c1sc(N2CCN(c3ccc(Cl)cc3)CC2)nc1N	–	–	–	–	–	·	·	·	·
N/C(=N\OC(=O)CSc1ccccc1)c1ccccn1	–	–	–	–	–	·	·	·	·
Cc1ccc(C(=O)NC(=S)Nc2ccc(N3CCOCC3)cc2)c(C)c1	-5.41	–	–	–	–	–	–	–	–
O=C(Nc1ccc(F)cc1F)c1cc(-c2ccco2)on1	–	–	–	–	–	·	·	·	·
CCN(CC)CCNc1nc2c(c(=O)n(C)c(=O)n2C)n1C/C=C(/C)Cl	-4.6	–	–	–	–	–	–	–	–
Cc1ccc(Nc2nnc(SCc3cc(=O)n4ccsc4n3)s2)c(C)c1	-7	–	–	–	–	–	–	–	–
COc1ccc(C(=O)N2CCCc3ccccc32)cc1	–	–	–	–	–	·	·	·	·
Cc1c(C(=O)NCC2CCCO2)oc2ccc(S(=O)(=O)N3CCCCC3)cc12 (configuration not stated)	-7.2	–	–	–	–	84%	–	–	–
CCOc1ccc(C(=O)N2CCN(c3ccccn3)CC2)cc1OCC	-4.8	–	–	–	–	–	–	–	68
CC1CCCCN1CC(=O)Nc1ccc2c(c1)OC(F)(F)O2 (configuration not stated)	–	–	–	–	–	·	·	·	·
CCOC(=O)C1=C(CSc2nc3c(cc2C#N)CN(C)CC3)OC(N)=C(C#N)C1c1ccc(F)cc1 (configuration not stated)	-5.4	–	–	–	–	–	–	–	–
S=C(NCCc1ccccn1)Nc1cc(Cl)cc(Cl)c1	-4.53	–	–	–	–	80.8%	–	–	–
CCCCn1nnnc1SCC(=O)NCc1ccco1	–	–	–	–	–	·	·	·	·
CC(C)CNC(=S)NNC(=O)c1csc2c1CCC(C)C2 (configuration not stated)	–	–	–	–	–	·	·	·	·
CCC(=O)C1CCCN(C(=O)c2ccc(OC3CCN(C(=O)c4cccnc4)CC3)cc2)C1 (configuration not stated)	–	–	–	–	–	·	·	·	·
CCOCCn1c(CCCO)nc2ccccc21	-11	–	–	–	–	–	–	–	–
O=C(Nc1ccccc1)N1CCCC(c2nc(-c3ccc(F)cc3)no2)C1 (configuration not stated)	–	–	–	–	–	·	·	·	·
Cc1ccnc(NS(=O)(=O)c2ccc(NC(=O)c3cc(-c4ccc(Br)cc4)nc4ccccc34)cc2)n1	–	–	–	–	–	·	·	·	·
COc1ccccc1CNC(=O)C1CCC1	-7.9	–	–	–	–	82.1%	–	–	–
COc1ccccc1C(=O)NC(=O)Cn1nc(C)c([N+](=O)[O-])c1C	–	–	–	–	–	·	·	·	·
CCN(CC)C(=S)NC(=O)c1cc(OC)c(OC)c(OC)c1	–	–	–	–	–	·	·	·	·
COc1ccc(C2SCC(=O)N2CC23CC4CC(CC(C4)C2)C3)cc1 (configuration not stated)	-5.2	–	–	–	–	–	–	–	–
COc1ccc(-n2c3c(cc(C(=O)Nc4ccc(C)cc4)c2=O)C(=O)CCC3)cc1	–	–	–	–	–	·	·	·	·
CN(CC(=O)NCc1ccco1)S(=O)(=O)c1ccc2c(c1)c(=O)n(C)c(=O)n2C	–	–	–	–	–	·	·	·	·
SMILES	MrgX1 antagonist	MrgX1 ag	RGS4 block	RGS4 act	MrgX1 PAM	MrgX1 antag conf	HEK293 Ca flux	HEK293 Ca counter	HEK293 Ca cntr2
COCCNC(=O)c1cc2oc3ccccc3c2n1C	-5.02	–	–	–	–	–	–	–	–
COc1ccc2nc(C)cc(Nc3ccc(C)cc3)c2c1	–	–	–	–	–	·	·	·	·
COc1cc2ccccc2cc1C(=O)Nc1nccs1	-4.6	–	–	–	–	–	–	–	–
O=[N+]([O-])c1ccc(N/N=C/c2cccs2)nc1	–	–	–	–	–	·	·	·	·
CCC(NC(=O)c1ccccc1NC(=O)c1ccco1)C(=O)O (configuration not stated)	-7.6	–	–	–	–	–	–	–	–
O=Nc1c(-c2c(O)[nH]c3cc(Br)ccc23)[nH]c2ccccc12	–	–	–	–	–	·	·	·	·
O=C(OCC(=O)N1CCCc2ccccc21)c1cc(S(=O)(=O)N2CCOCC2)ccc1Cl	-4.51	–	–	–	–	–	–	–	–
COc1ccc(-n2cnc3ccccc3c2=O)c([N+](=O)[O-])c1	–	–	–	–	–	·	·	·	·
O=C(NC1=NCCS1)c1cccc(S(=O)(=O)N2CCc3ccccc32)c1	-4.9	–	–	–	–	–	–	–	–
CCN1C(=O)N/C(=C/c2ccc(C)o2)C1=O	–	–	–	–	–	·	·	·	·
O=C(C1CCC(Cn2c(=S)[nH]c3ccccc3c2=O)CC1)N1CCN(c2ccccn2)CC1 (configuration not stated)	–	–	–	–	–	·	·	·	·
CCOC(=O)c1sc(NC(=O)CSc2nc(C)cc(C)c2C#N)c(C#N)c1C	-7.3	–	–	–	–	–	–	–	–
O=C(O)Cn1nnnc1-c1ccc(F)cc1	-5.55	–	–	–	–	–	–	–	–
CC(C)CO/C(=N/S(=O)(=O)c1ccccc1)c1ccccc1	–	–	–	–	–	·	·	·	·
CN(C(=O)COC(=O)c1cccc(S(=O)(=O)N2CCCCC2)c1)C1CCS(=O)(=O)C1 (configuration not stated)	-6.05	–	–	–	–	–	–	–	–
Cn1c(SCc2ccc(Cl)cc2)nnc1-c1ccc2nonc2c1	–	–	–	–	–	·	·	·	·
Cc1ccc(C(=O)NCc2ccc3c(c2)OCO3)o1	–	–	–	–	–	·	·	·	·
O=c1[nH]c2cc(Br)cnc2nc1/C=C(\O)c1ccc(F)cc1	-6.95	–	–	–	–	75.0%	–	–	–
Cn1c(SCC(=O)c2cc(Cl)c(Cl)s2)nnc1-c1ccco1	-4.8	–	–	–	–	–	–	–	–
CC(OC(=O)c1ccncc1)C(=O)NC1CCCC1 (configuration not stated)	-10	–	–	–	–	–	–	–	–
Cc1ncoc1C(=O)N1CCCC(C(=O)c2ccc(Oc3ccccc3)cc2)C1 (configuration not stated)	–	–	–	–	–	·	·	·	·
O=C(NCCCN1CCOCC1)c1cnccn1	–	–	–	–	–	·	·	·	·
O=C(OCn1nnc2ccccc2c1=O)C1CCCCC1	-10	–	–	–	–	–	–	–	–
N#CC1=C(N)Oc2cc3c(cc2C1c1ccc(Cl)cc1)OCO3 (configuration not stated)	-7.9	–	–	–	–	–	–	–	–
